Screening results from PubChem.
FLuc act counter = firefly luciferase counter-screen for stimulation assays; P08659; ATPlite luciferase biochemical, luminescence, 10 min; 0 = ATP-free wells, 1 = DMSO control; activation factor at 10 µM; 200,000 tested, under 10 active; AID 1027;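 active means luciferase activation factor, scaled between plate controls, of at least 2 with compound at 10 µM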
Target sequence (P08659 whole entry, looked up): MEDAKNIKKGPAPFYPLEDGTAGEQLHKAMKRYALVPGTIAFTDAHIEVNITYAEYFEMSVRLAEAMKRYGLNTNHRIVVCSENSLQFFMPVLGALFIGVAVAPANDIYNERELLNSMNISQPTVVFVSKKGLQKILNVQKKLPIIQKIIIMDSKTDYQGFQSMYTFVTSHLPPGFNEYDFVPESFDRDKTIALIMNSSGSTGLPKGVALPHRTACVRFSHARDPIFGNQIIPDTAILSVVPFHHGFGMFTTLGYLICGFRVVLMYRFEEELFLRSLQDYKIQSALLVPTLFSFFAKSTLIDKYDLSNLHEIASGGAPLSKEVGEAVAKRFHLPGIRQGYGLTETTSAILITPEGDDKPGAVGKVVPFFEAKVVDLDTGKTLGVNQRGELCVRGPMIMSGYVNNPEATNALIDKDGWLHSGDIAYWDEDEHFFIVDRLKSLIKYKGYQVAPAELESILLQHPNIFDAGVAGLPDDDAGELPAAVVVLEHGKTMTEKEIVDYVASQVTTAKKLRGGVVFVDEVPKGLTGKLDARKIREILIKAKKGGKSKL
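System: luciferase plus luciferin reagent, cell-free; medium: PBS as buffer for the ATP substrate; dosing: test compounds dosed from 2 mM stocks in 100% DMSO; timing: 10 min post-reagent at room temperature; measured by: luminescence measurement of luciferase light output; evaluation: luciferase activation, seen as luminescence increase over controls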
PPC-1+TRAIL kill = PPC-1 cancer cell killing with TRAIL present; PPC-1 cells + TRAIL, ATPLite viability luminescence; cell killing (% activity), % at 4 µM or 5 µM; 220,000 tested, 0.41% active; AID 1443;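 active means cell killing above 50% in the first pass at 4 µM, then a duplicate retest at 5 µM averaging 50% or more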;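 further: plate controls were cells with TRAIL plus DMSO for no effect and medium-only wells lacking cells for full effect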
FLuc inh counter = inhibits firefly luciferase, flagging false hits in luciferase inhibition screens; inhibition, % at 10 µM; ATPLite firefly luciferase biochemical luminescence, 10 min; 200,000 tested, 1.5% active; AID 1006;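 active means inhibition above about 50% when tested at 10 µM, limit read from the data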
C8 TRAIL sens = sensitizes caspase-8 expressing cells to TRAIL; inhibition (viability loss, TRAIL sensitization), % at 10 µM; 360,000 tested, 1% active; NB7+C8 cells + TRAIL, ATPlite viability luminescence;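 active means compounds causing at least 50% loss of cell viability in the single-dose screen, relative to plate controls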
HSP90 refold inh = blocks HSP90-mediated luciferase refolding in reticulocyte lysate | inhibition, % at 5.6 µM | AID 1789 | Rabbit reticulocyte lysate, luciferase refolding luminescence, 3 h | 290,000 tested, 0.91% active;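 active means inhibition above the screen-wide mean plus 3 SD, computed separately per campaign, cut at about 16% in these data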;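 further: 0% = DMSO wells and 100% = 60 µM geldanamycin wells; inhibitors lower the luminescence because luciferase stays unfolded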
HSP90 inh confirm = confirmation of HSP90 inhibitors | shares compounds with HSP90 refold inh | rabbit reticulocyte lysate, luciferase refolding luminescence, 3 h | inhibition, % at 5.9 µM | 2,300 tested, 64% active | AID 1846; in the data active means inhibition above about 18%;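 further: 0% = vehicle wells and 100% = reference inhibitor wells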
luciferase ctr = blocks native firefly luciferase in HSP90 counter-screen | shares compounds with HSP90 refold inh | purified native firefly luciferase, luminescence | inhibition, % at 5.9 µM | 2,300 tested, 48% active | AID 1847;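 active means inhibition above the mean inhibition of all tested sample wells plus 3 SD, cut at about 10% in these data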;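 further: 0% = DMSO with luciferase and 100% = wells lacking luciferase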
The depositor's hits bear a star; nt = no result shown. Most compounds without a hit are left out; they make up all but 2% or so of the library.

SMILES	FLuc act counter	PPC-1+TRAIL kill	FLuc inh counter	C8 TRAIL sens	HSP90 refold inh	HSP90 inh confirm	luciferase ctr
Cn1cccc1/C=N/N1CCN(Cc2ccccc2Cl)CC1	nt	3	nt	-7	2	nt	nt
CCC(=O)N1CCc2cc(S(=O)(=O)CCC(=O)NCc3ccco3)ccc21	1	36	-2	-6	23*	-6	-10
Cc1ccc(-c2onc3ccc(C(=O)/C=C/N(C)C)cc23)cc1	nt	nt	nt	0	61*	-9	-21
Cc1ccc2oc(=O)c(/C=C(\O)c3ccco3)nc2c1	nt	23	nt	-14	37*	37*	-23
O=C(CSc1nnc(-c2ccccc2)o1)N1CCCCC1	nt	nt	nt	-2	21*	2	-19
CN1C(=O)S/C(=C/c2ccc(OCc3cccc(C(=O)O)c3)cc2)C1=O	nt	nt	nt	14	46*	50*	-3
CCN(CC)c1ccc(S(=O)(=O)N2CCOCC2)cc1NC(=O)CSC(=S)N1CCCC1	nt	nt	nt	6	5	nt	nt
CN(C)S(=O)(=O)c1ccc(Cl)c(NC(=O)COC(=O)c2cc(-c3ccccc3)nc3ccccc23)c1	1	13	-2	3	1	nt	nt
CC1(C(=O)NS(=O)(=O)c2cccc(F)c2)CCN1C(=O)C1CCCCC1 (stereo unspecified)	nt	nt	nt	-12	nt	nt	nt
CCc1ccc(Nc2n[n+](-c3ccccc3)c(-c3ccc(N(CC)CC)cc3)s2)cc1	nt	nt	nt	53*	20*	46*	-18
S=c1[nH]nc(-c2ccc(Cl)cc2)n1Cc1ccccc1	1	16	-3	-5	46*	-6	-8
COc1ccc(C(=O)C(=O)N2CCN(c3ccccc3F)CC2)cc1	nt	nt	nt	-4	nt	nt	nt
CCOC(=O)c1c(-c2ccc(OC)cc2)oc2c1C(OC(C)=O)CCC2 (stereo unspecified)	nt	nt	nt	-6	nt	nt	nt
CCNC(=O)C1(C)CCN(C(=O)c2ccc(-c3ccccc3)cc2)C1 (stereo unspecified)	nt	nt	nt	3	nt	nt	nt
CC(C)C[C@@H](CN1CCC[C@@H]1CN1C(=S)NC[C@@H]1Cc1ccc(O)cc1)N1C[C@H](Cc2ccc(O)cc2)N(CC2CCCCC2)C1=S	nt	nt	nt	-5	nt	nt	nt
CC1CCC(NC(=O)C2CCN(C(=O)Nc3ccccc3)CC2)CC1 (stereo unspecified)	nt	nt	nt	6	nt	nt	nt
CCOC(=O)C1(C)CCCCN1C(=O)c1ccc(F)c(C)c1 (stereo unspecified)	nt	nt	nt	-19	nt	nt	nt
COC(=O)c1ccc(N=NNc2ccccc2)cc1	0.9	7	15	39	28*	47*	-12
Cc1cc(C(=O)COC(=O)c2ccc(O)cc2)c(C)n1CC1CCCO1 (stereo unspecified)	0.5	22	53*	28	32*	39*	43*
COC(=O)c1ccc(COc2ccc(NC(C)=O)cc2)o1	nt	10	nt	18	0	nt	nt
CC(C)c1cc(C(=O)OCC(=O)N2CCN(C(=O)c3ccco3)CC2)c(O)c(C(C)C)c1	nt	nt	nt	-7	6	nt	nt
CC1CN/C(=C\C(=O)c2ccc(Cl)cc2)C(=O)N1 (stereo unspecified)	0.5	28	51*	14	22*	40*	24*
CN(C(=O)CSc1ncnc2sccc12)c1c(N)n(Cc2ccccc2)c(=O)[nH]c1=O	nt	-7	nt	8	-2	nt	nt
COc1cccc(N/C=C/C(=O)c2ccc(C)cc2)c1	nt	nt	nt	64*	19*	34*	28*
COc1ccc(C(O)c2ncc(-c3ccccc3C)[nH]2)cc1 (stereo unspecified)	nt	nt	nt	3	nt	nt	nt
SMILES	FLuc act counter	PPC-1+TRAIL kill	FLuc inh counter	C8 TRAIL sens	HSP90 refold inh	HSP90 inh confirm	luciferase ctr
N#CC1=C(N)Oc2n[nH]c(-c3cccs3)c2C1c1ccsc1 (stereo unspecified)	1.1	-18	-6	3	21*	4	1
Cc1cccc(OCCOC(=O)c2ccc(F)c(S(=O)(=O)N3CCOCC3)c2)c1	nt	nt	nt	0	nt	nt	nt
O=C(CCc1ccccc1)NC(=S)Nc1cccc(C(=O)O)c1	nt	nt	nt	2	33*	41*	23*
O=[N+]([O-])c1ccc(N=Nc2ncc[nH]2)cc1	nt	nt	nt	34	55*	57*	-18
COc1cccc(C(=O)Nc2ccc(N3CCN(S(C)(=O)=O)CC3)cc2)c1	0.9	33	11	13	18*	-8	-19
O=c1[nH]c(/C=C2\C=Nc3ccccc32)c(O)n1Cc1ccccc1F	1.1	12	-5	39	13	nt	nt
O=C(/C=C/Nc1ccc(F)cc1Br)c1ccccc1	0	85*	96*	95*	19*	89*	82*
O=C(/C=C/c1ccc2c(c1)OCO2)Nc1nc2ccccc2s1	0.8	17	21	27	25*	62*	20*
CC(C)CN(C(=O)c1ccc(S(=O)(=O)N2CCOCC2)cc1)C1CCS(=O)(=O)C1 (stereo unspecified)	nt	nt	nt	-31	nt	nt	nt
COc1ccc(-c2cn3c(C)c(C(=O)NCCN4CCOCC4)sc3n2)cc1	1	15	0	-3	73*	69*	-2
O=C(c1cn(-c2ccccc2)nc1-c1ccc(F)cc1)N1CCOCC1	0.9	6	12	-18	3	nt	nt
Cc1ccccc1C(=O)Nc1nnc(SCC(=O)NCc2ccco2)s1	nt	nt	nt	59*	18*	27*	15*
COc1ccc2oc(C(=O)Nc3ccccn3)c(C)c2c1	nt	nt	nt	62*	25*	46*	34*
CCCCNC(=O)COC(=O)c1c2c(nc3ccccc13)CCC2	nt	nt	nt	1	33*	6	-5
O=C(CN(C1CCCCC1)S(=O)(=O)c1ccccc1)NCC1CCCO1 (stereo unspecified)	nt	nt	nt	-13	2	nt	nt
CS(=O)(=O)N(CC(=O)O)c1ccc(Oc2ccccc2)cc1	1	18	0	5	17*	3	-3
OCC[C@@H]1C[C@@H](O)[C@H](O)[C@@]2(OCCc3ccccc32)O1	nt	nt	nt	-6	-3	nt	nt
COc1ccc(-c2cc(C(=O)N3CCCC3)no2)cc1	nt	nt	nt	62*	39*	57*	42*
CCOc1ccc(C(=O)Nc2cc(S(=O)(=O)Nc3ccccc3Cl)ccc2N2CCOCC2)cc1	1	24	0	-2	-1	nt	nt
Cc1cc(C(=O)CSc2nnc(N)s2)c(C)n1Cc1cccs1	0.1	36	91*	69*	28*	65*	59*
COc1cccc(/C=C2\Oc3ccc(O)cc3C2=O)c1O	nt	nt	nt	65*	17*	33*	34*
Cc1ccc(C(=O)Nc2ccc3ccccc3c2)cc1	nt	nt	nt	83*	69*	76*	69*
Cc1ccc(C)c(NC(=S)Nc2cccc3cnccc23)c1	1.1	46	-8	5	4	nt	nt
COc1ccc(OC)c(NC(=O)Nc2nnc([C@@H]3O[C@H](CO)[C@@H](O)[C@H]3O)s2)c1	nt	nt	nt	2	nt	nt	nt
Cc1ccc(/C(N)=N/OC(=O)/C=C/c2ccccc2)cc1	1	29	1	37	0	nt	nt
